Reference: ChEMBL document CHEMBL1148560, “Synthesis and biological evaluation of novel C (7) modified chrysin analogues as antibacterial agents” (2006)
≈ marks a conversion by molar mass, not a printed value.

Tests used:
Format in all cases: functional
[1] = tested on: Chromobacterium violaceum; assay: Antibacterial activity against gram negative Chromobacterium violaceum(MTCC 2656)
Procedure, shortened: (§1)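 MIC determined by broth dilution per NCCL standards; test panel comprised Gram-positive Bacillus subtilis (MTCC 441), Bacillus sphaericus (MTCC 11), Staphylococcus aureus (MTCC 96) and Gram-negative Chromobacterium violaceum (MTCC 2656), Klebsiella aerogenes (MTCC 39), Pseudomonas aeruginosa (MTCC 741); highest concentration tested 200 μg/ml; penicillin and streptomycin run under identical conditions as reference agents.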

Staphylococcus aureus = assay: Antibacterial activity against gram positive Staphylococcus aureus(MTCC 96); procedure, shortened: as §1
Klebsiella aerogenes = assay: Antibacterial activity against gram negative Klebsiella aerogenes(MTCC 39); procedure, shortened: as §1
[2] = tested on: Lysinibacillus sphaericus; assay: Antibacterial activity against gram positive Bacillus sphaericus (MTCC 11)
Procedure, shortened: (§2)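 MICs were determined by broth dilution following National Committee for Clinical Laboratory (NCCL) standards. The same conditions were used for penicillin and streptomycin as reference agents.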

Bacillus subtilis = assay: Antibacterial activity against gram positive Bacillus subtilis MTCC 441; procedure, shortened: as §1
Pseudomonas aeruginosa = assay: Antibacterial activity against gram negative Pseudomonas aeruginosa (MTCC 741); procedure, shortened: as §2

| SMILES | MIC [1] [µg/mL] | MIC (Staphylococcus aureus) [µg/mL] | MIC (Klebsiella aerogenes) [µg/mL] | MIC [2] [µg/mL] | MIC (Bacillus subtilis) [µg/mL] | MIC (Pseudomonas aeruginosa) [µg/mL] |
| --- | --- | --- | --- | --- | --- | --- |
| O=c1cc(-c2ccccc2)oc2cc(OCCCN3CCOCC3)cc(O)c12 | 12.5 (≈ 32.8 µM) | 25 (≈ 65.5 µM) | 25 (≈ 65.5 µM) | 12.5 (≈ 32.8 µM) | 12.5 (≈ 32.8 µM) | – |
| O=c1cc(-c2ccccc2)oc2cc(OCCCCN3CCCCC3)cc(O)c12 | 6.25 (≈ 15.9 µM) | 25 (≈ 63.5 µM) | 25 (≈ 63.5 µM) | 12.5 (≈ 31.8 µM) | 12.5 (≈ 31.8 µM) | – |
| CN(C)CCCCOc1cc(O)c2c(=O)cc(-c3ccccc3)oc2c1 | 12.5 (≈ 35.4 µM) | 25 (≈ 70.7 µM) | 25 (≈ 70.7 µM) | 6.25 (≈ 17.7 µM) | 6.25 (≈ 17.7 µM) | – |
| O=c1cc(-c2ccccc2)oc2cc(OCCCCCCN3CCCCC3)cc(O)c12 | 25 (≈ 59.3 µM) | 25 (≈ 59.3 µM) | 25 (≈ 59.3 µM) | 12.5 (≈ 29.7 µM) | 25 (≈ 59.3 µM) | – |
| O=c1cc(-c2ccccc2)oc2cc(OCCCCCCN3CCOCC3)cc(O)c12 | 25 (≈ 59 µM) | 25 (≈ 59 µM) | 25 (≈ 59 µM) | 25 (≈ 59 µM) | 25 (≈ 59 µM) | – |
| CN(C)CCCOc1cc(O)c2c(=O)cc(-c3ccccc3)oc2c1 | 12.5 (≈ 36.8 µM) | 12.5 (≈ 36.8 µM) | 25 (≈ 73.7 µM) | 12.5 (≈ 36.8 µM) | 25 (≈ 73.7 µM) | – |
| CN(C)CCCCCCOc1cc(O)c2c(=O)cc(-c3ccccc3)oc2c1 | 25 (≈ 65.5 µM) | 25 (≈ 65.5 µM) | 25 (≈ 65.5 µM) | 12.5 (≈ 32.8 µM) | 12.5 (≈ 32.8 µM) | – |
| CN1CCN(CCCOc2cc(O)c3c(=O)cc(-c4ccccc4)oc3c2)CC1 | 12.5 (≈ 31.7 µM) | 25 (≈ 63.4 µM) | 25 (≈ 63.4 µM) | 12.5 (≈ 31.7 µM) | 12.5 (≈ 31.7 µM) | – |
| CN[C@@H]1[C@H](O[C@H]2[C@H](O[C@H]3[C@H](O)[C@@H](O)[C@H](N=C(N)N)[C@@H](O)[C@@H]3N=C(N)N)O[C@@H](C)[C@]2(O)C=O)O[C@@H](CO)[C@H](O)[C@H]1O [STREPTOMYCIN] | 3.12 (≈ 5.37 µM) | 6.25 (≈ 10.7 µM) | 1.56 (≈ 2.69 µM) | 12.5 (≈ 21.5 µM) | 6.25 (≈ 10.7 µM) | 1.56 (≈ 2.69 µM) |
| O=c1cc(-c2ccccc2)oc2cc(OCCCCN3CCOCC3)cc(O)c12 | 6.25 (≈ 15.8 µM) | 12.5 (≈ 31.6 µM) | 12.5 (≈ 31.6 µM) | 6.25 (≈ 15.8 µM) | 6.25 (≈ 15.8 µM) | – |
| CN1CCN(CCCCOc2cc(O)c3c(=O)cc(-c4ccccc4)oc3c2)CC1 | 6.25 (≈ 15.3 µM) | 12.5 (≈ 30.6 µM) | 12.5 (≈ 30.6 µM) | 6.25 (≈ 15.3 µM) | 25 (≈ 61.2 µM) | – |
| O=c1cc(-c2ccccc2)oc2cc(O)cc(O)c12 [CHRYSIN] | 25 (≈ 98.3 µM) | 50 (≈ 197 µM) | 50 (≈ 197 µM) | 25 (≈ 98.3 µM) | 50 (≈ 197 µM) | – |
| O=c1cc(-c2ccccc2)oc2cc(OCCCN3CCCCC3)cc(O)c12 | 6.25 (≈ 16.5 µM) | 12.5 (≈ 32.9 µM) | 25 (≈ 65.9 µM) | 12.5 (≈ 32.9 µM) | 25 (≈ 65.9 µM) | – |
| CN1CCN(CCCCCCOc2cc(O)c3c(=O)cc(-c4ccccc4)oc3c2)CC1 | 12.5 (≈ 28.6 µM) | 12.5 (≈ 28.6 µM) | 25 (≈ 57.3 µM) | 25 (≈ 57.3 µM) | 25 (≈ 57.3 µM) | – |
| CC1(C)S[C@@H]2[C@H](NC(=O)Cc3ccccc3)C(=O)N2[C@H]1C(=O)O [PENICILLIN G] | 12.5 (≈ 37.4 µM) | 1.56 (≈ 4.67 µM) | 6.25 (≈ 18.7 µM) | 3.12 (≈ 9.35 µM) | 1.56 (≈ 4.67 µM) | 6.25 (≈ 18.7 µM) |
